Results collected from several papers.
Each line is one published result; the experiments were not run side by side.
Read-out: cell growth or viability

For CCCCCCCCCCCCCCCCCCOc1ccc(CC(=O)OCC[N+](CC)(CC)CC)cc1, the inhibition was 13.3% (NCI-H322M; SRB; 10 µM).
The IC50 of O=C(Nc1ccc(F)cc1)Nc1nc2cc(-c3ccc4ncn(CC5CC5)c(=O)c4c3)ccc2s1 is reported as 1130 nM (NCI-H1975; MTT; 72 h).
For COc1ccc2/c(=N/c3ccccc3NC(=O)CN)cc(-c3ccc4c(c3)OCCO4)oc2c1, the inhibition was 8.23% (NCI-H1975; CCK-8; 1 µM).
CCCCCCCCCCCCCCCCCCOc1ccccc1CC(=O)OCC[N+]1(C)CCOCC1 gave an inhibition of 20.2% (NCI-H322M; SRB; 10 µM).
The inhibition of COc1ccc2/c(=N/c3ccccc3NC(=O)[C@@H](N)CO)cc(-c3ccc4c(c3)OCCO4)oc2c1 is reported as 1.06% (NCI-H1975; CCK-8; 1 µM).
The inhibition of CCCCCCCCCCCCCCCCCCOc1ccccc1CC(=O)OCCC[N+](C)(C)C is reported as 15.7% (NCI-H322M; SRB; 10 µM).
The IC50 of COc1cccc2c1C(=O)c1c(O)c3c(c(O)c1C2=O)C[C@@](O)(C(=O)CO)C[C@@H]3O[C@H]1C[C@H](N)[C@H](O)[C@H](C)O1 is reported as 67 nM (NCI-H1975; MTT; 72 h).
For CCCCCCCCCCCCCCCCCCOc1ccccc1CC(=O)OCC[N+]1(C)CCCC1, the inhibition was 31.9% (NCI-H322M; SRB; 10 µM).
With CCCCNC(=O)Nc1nc2cc(-c3ccc4ncn(Cc5ccccc5)c(=O)c4c3)ccc2s1 the IC50 was 7570 nM (NCI-H1975; MTT; 72 h).
The IC50 of CCCCC(=O)Nc1ccc(-c2ccc3ncn(CCCC)c(=O)c3c2)cn1 is reported as 310 nM (NCI-H1975; CCK-8; 72 h).
The inhibition of NCCC(=O)Nc1cccc(/N=c2\cc(-c3ccc4c(c3)OCO4)oc3ccccc23)c1 is reported as 2.94% (NCI-H1975; CCK-8; 1 µM).
For CCCC(=O)Nc1nc2cc(-c3ccc4ncn(Cc5ccccc5)c(=O)c4c3)ccc2s1, the IC50 was > 20000 nM (NCI-H1975; MTT; 72 h).
With CCCCC(=O)Nc1ncc(-c2ccc3ncn(CCC)c(=O)c3c2)cn1 the IC50 was 2870 nM (NCI-H1975; CCK-8; 72 h).
The IC50 of CC(C)CCn1cnc2ccc(-c3ccc4sc(NC(=O)Nc5ccc(F)cc5)nc4c3)cc2c1=O is reported as 960 nM (NCI-H1975; MTT; 72 h).
CCCCCCCCCCCCCCCCCCOc1cccc(CC(=O)OCC[N+]2(C)CCOCC2)c1 has an inhibition of 1.47% (NCI-H322M; SRB; 10 µM).
For C[C@H](Nc1ccc2c(c1)OCCn1cc(N3C(=O)OC[C@H]3C(F)F)nc1-2)C(N)=O, the EC50 was 438 nM (MKN-1; ATP luminescence; 5 days).
CCCn1cnc2ccc(-c3ccc(NC(=O)CC)nc3)cc2c1=O gave an IC50 of 1080 nM (NCI-H1975; CCK-8; 72 h).
CCCCCCCCCCCCCCCCCCOc1cccc(CC(=O)OCC[N+](CC)(CC)CC)c1 has an inhibition of 22.3% (NCI-H322M; SRB; 10 µM).
NCCCC(=O)Nc1ccccc1/N=c1\cc(-c2ccc3c(c2)OCO3)oc2ccccc12 has an inhibition of 1.32% (NCI-H1975; CCK-8; 1 µM).
CCCCC(=O)Nc1ccc(-c2ccc3ncn(CC#N)c(=O)c3c2)cn1 gave an IC50 of > 10000 nM (NCI-H1975; CCK-8; 72 h).
Cc1nc(Nc2ncc(C(=O)Nc3c(C)cccc3Cl)s2)cc(N2CC[C@H](O)C2)n1 gave an inhibition of 96% (Pfeiffer; ATP luminescence; 10 µM; 72 h).
O=C(Nc1ccc(F)cc1)Nc1nc2cc(-c3ccc4ncn(Cc5ccccc5)c(=O)c4c3)ccc2s1 has an IC50 of 2340 nM (NCI-H1975; MTT; 72 h).
The IC50 of CCCCC(=O)Nc1ccc(-c2ccc3ncn(CCCF)c(=O)c3c2)cn1 is reported as 140 nM (NCI-H1975; CCK-8; 72 h).
With C[C@H](N)C(=O)Nc1ccccc1/N=c1\cc(-c2ccc3c(c2)OCCO3)oc2cc(F)ccc12 the inhibition was -0.65% (NCI-H1975; CCK-8; 1 µM).
With COc1ccc(NC(=O)Nc2nc3cc(-c4ccc5ncn(Cc6ccccc6)c(=O)c5c4)ccc3s2)cc1 the IC50 was > 20000 nM (NCI-H1975; MTT; 72 h).
CCCCn1cnc2ccc(-c3ccc(NC(=O)Nc4ccccc4)nc3)cc2c1=O gave an IC50 of 2460 nM (NCI-H1975; CCK-8; 72 h).
With Cc1nc(NC(=O)N2CCC[C@H]2C(N)=O)sc1-c1ccnc(C(C)(C)C(F)(F)F)c1 the EC50 was 2110 nM (MKN-1; ATP luminescence; 5 days).
The IC50 of CCCCC(=O)Nc1ccc(-c2ccc3ncn(CCF)c(=O)c3c2)cn1 is reported as 190 nM (NCI-H1975; CCK-8; 72 h).
C[C@H](N)C(=O)Nc1ccccc1/N=c1\cc(-c2ccc3c(c2)OCO3)oc2ccccc12 has an inhibition of 1.32% (NCI-H1975; CCK-8; 1 µM).
For CCCCC(=O)Nc1ccc(-c2cnc3ccn(CCC)c(=O)c3c2)cn1, the IC50 was 1210 nM (NCI-H1975; CCK-8; 72 h).
With O=C(Nc1ccccc1/N=c1\cc(-c2ccc3c(c2)OCCO3)oc2cc(F)ccc12)N1CCOCC1 the inhibition was 2.35% (NCI-H1975; CCK-8; 1 µM).
CCCCCCCCCCCCCCCCCCOc1cccc(CC(=O)OCC[N+](C)(C)C)c1 has an inhibition of 0.32% (NCI-H322M; SRB; 10 µM).
NCC(=O)Nc1ccccc1/N=c1\cc(-c2ccc3c(c2)OCCO3)oc2ccccc12 gave an inhibition of 0.57% (NCI-H1975; CCK-8; 1 µM).
With CC(=O)O[C@H]1C(=O)[C@@]2(C)[C@H]([C@H](OC(=O)c3ccccc3)[C@]3(O)C[C@H](OC(=O)[C@H](O)[C@@H](NC(=O)c4ccccc4)c4ccccc4)C(C)=C1C3(C)C)[C@]1(OC(C)=O)CO[C@@H]1C[C@@H]2O the IC50 was 72 nM (NCI-H1975; MTT; 72 h).
